Shown are actives, neighbours in structure and some others; about 3.4% of the full set was active somewhere.
CHT inh: inhibits the human high affinity choline transporter | 310,000 tested, 0.86% active | CHT-expressing cells, membrane potential dye, choline response; stronger effect = lower value | B-score at 10 µM | Q9GZV3;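 active means B-score over 3 SD under the library average, and starting fluorescence ratio not unusually high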;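 further: choline stimulus applied at its EC90 after an EC20 pre-addition; B-score computed on integrated fluorescence ratio after choline addition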
TMEM16A inh: blocks the mouse calcium-activated chloride channel TMEM16A. Q8BHY3. normalized B-score (activity score, 25-100; higher = stronger inhibition) at 10 µM. AID 588511. 310,000 tested, 1.2% active. HEK293 TMEM16A/YFP iodide influx fluorescence, ionomycin;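 active means ratio plate-corrected score three or more library SD toward inhibition, starting fluorescence score within five deviations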;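 further: score derived from kinetic fluorescence span divided by baseline fluorescence per well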
Target sequence (Q8BHY3 whole entry, looked up): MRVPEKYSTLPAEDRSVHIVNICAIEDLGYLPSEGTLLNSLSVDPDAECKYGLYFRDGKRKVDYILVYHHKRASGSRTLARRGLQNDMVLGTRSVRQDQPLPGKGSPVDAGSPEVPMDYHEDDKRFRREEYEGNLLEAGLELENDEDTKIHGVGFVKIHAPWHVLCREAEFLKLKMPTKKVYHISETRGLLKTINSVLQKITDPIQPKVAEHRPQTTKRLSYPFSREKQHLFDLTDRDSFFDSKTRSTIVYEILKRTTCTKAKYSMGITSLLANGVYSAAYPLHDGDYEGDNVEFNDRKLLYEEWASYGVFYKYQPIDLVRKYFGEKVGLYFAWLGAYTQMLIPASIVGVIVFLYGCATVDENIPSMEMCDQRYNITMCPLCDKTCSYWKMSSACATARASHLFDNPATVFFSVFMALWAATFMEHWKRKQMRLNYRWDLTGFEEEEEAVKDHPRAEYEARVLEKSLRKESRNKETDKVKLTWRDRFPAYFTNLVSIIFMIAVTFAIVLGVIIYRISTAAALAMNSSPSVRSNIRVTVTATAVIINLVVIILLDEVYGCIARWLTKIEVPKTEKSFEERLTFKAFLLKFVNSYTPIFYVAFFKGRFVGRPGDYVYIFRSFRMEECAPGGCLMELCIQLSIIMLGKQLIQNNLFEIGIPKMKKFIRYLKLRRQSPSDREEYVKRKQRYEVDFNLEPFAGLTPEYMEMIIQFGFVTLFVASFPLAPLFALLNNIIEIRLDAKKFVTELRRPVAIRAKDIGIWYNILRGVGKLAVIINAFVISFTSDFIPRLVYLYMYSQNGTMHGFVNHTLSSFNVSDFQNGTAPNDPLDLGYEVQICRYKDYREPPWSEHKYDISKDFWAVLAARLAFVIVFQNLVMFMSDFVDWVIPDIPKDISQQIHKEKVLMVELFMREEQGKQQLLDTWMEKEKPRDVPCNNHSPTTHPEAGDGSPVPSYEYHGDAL
VIM-2 inhibitor: blocks Pseudomonas aeruginosa VIM-2 metallo-beta-lactamase | inhibition, % at 5.6 µM | AID 1527 | 290,000 tested, 0.89% active | purified VIM-2, nitrocefin hydrolysis, epi-absorbance fluorescence;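 active means inhibition above the mean of all tested compounds plus 3 SD, cutoff set per screening run, cut at about 7.5% in these data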;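 further: red hydrolysis product quenches plate fluorescence so inhibitors raise well fluorescence; 0% = enzyme with DMSO and 100% = DMSO without enzyme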
IMP-1 inhibitor: blocks Pseudomonas aeruginosa IMP-1 metallo-beta-lactamase | purified IMP-1, nitrocefin hydrolysis, epi-absorbance fluorescence | inhibition, % at 5.6 µM | 290,000 tested, 0.45% active;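 active means inhibition above the mean plus 3 SD of all compounds in the same screening run, cut at about 4.5% in these data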;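 further: 0% = IMP-1 with DMSO and 100% = DMSO wells lacking enzyme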
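Material – recombinant IMP-1 enzyme, purified · Amount – IMP-1 0.2 nM before substrate addition · Medium – HEPES buffer pH 7.1 with ZnSO4 and Brij 35 · Timing – 25 °C, 15 min preincubation, 25 min reaction · Measured by – plate fluorescence quenching by hydrolysis product, ex 480/em 530 nm · Read-out – percent enzyme inhibition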
ANO1 activ: activators or potentiators of mouse TMEM16A chloride channel; Q8BHY3; HEK293 TMEM16A/YFP-H148Q/I152L, iodide quench fluorescence; stronger effect = lower value; B-score at 10 µM; 340,000 tested, 0.3% active; AID 623877;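 active means fluorescence-ratio B-score plate-corrected deviation score at least 3 library SD below zero, with starting fluorescence score within 5 deviations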;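 further: channel opened by trigger with iodide after compound preincubation; score built on the fluorescence ratio of max minus min over baseline; more negative score means more quench and so TMEM16A activation or potentiation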
CHT PAM: allosterically activates the human high affinity choline transporter; CHT-expressing cells, membrane potential dye, choline EC20; stronger effect = higher value; LV-AA mutant CHT in HEK293 cells; 310,000 tested, 0.49% active; Q9GZV3; B-score at 10 µM;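 active means initial fluorescence not abnormally high and integrated response B-score, plate-corrected, over 3 SD above library mean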
* marks the source's active call; other numbers are inactive results; i = inactive; / = not tested or not shown.

SMILES	CHT inh	TMEM16A inh	VIM-2 inhibitor	IMP-1 inhibitor	ANO1 activ	CHT PAM
CCOc1ccc(N(CC(=O)NC2CCCCC2)C(=O)CCCC(=O)Nc2ccccn2)cc1	i	i	-2	-2	i	i
COc1ccc(N/C=C/c2nc(SC)nnc2C)cc1	i	i	7.8*	-2	i	i
Cc1ccc(Cl)cc1N1CCN(S(=O)(=O)N2CCCCC2)CC1	i	i	0	0	-9.7*	i
Cc1ccc(Cl)cc1Nc1nc(-c2sc(NC(=O)C(C)(C)C)nc2C)cs1	i	i	0	18*	i	i
CC(C)(C)NCC(O)CON=C1c2ccccc2-c2ccccc21 (stereo unspecified)	i	i	7.8*	1	i	i
COc1cc2ncc(S(=O)(=O)c3ccccc3)c(N3CCC4(CC3)OCCO4)c2cc1OC	i	i	-3	-1	i	i
Cc1ccc(N(CC(=O)NCc2ccc(Cl)cc2)S(C)(=O)=O)cc1	i	i	-3	-5	i	i
COc1ccc(C(=O)N/N=C/c2sc3ccccc3c2O)cc1	i	i	-2	-1	i	i
O=C(O)c1ccc(C2SCC(=O)N2Cc2ccccc2)cc1 (stereo unspecified)	i	i	-4	-5	i	i
CS(=O)(=O)c1ccc(-n2nnc3ccccc32)c([N+](=O)[O-])c1	i	i	0	-2	i	i
COc1cccc(/C=N/NC(=O)c2ccc(CN3c4cccc5cccc(c45)S3(=O)=O)cc2)c1	i	i	-3	-3	i	i
COc1ccc(C(C)NCCC(c2ccc(OC(C)C)cc2)c2ccccc2OC)cc1 (stereo unspecified)	i	i	-2	0	i	7.7*
CC(C)NC(=NCc1ccc(Cl)cc1Cl)Nc1ccccc1	i	i	-3	-4	i	i
C=CCN1C(=O)S/C(=C/c2ccc(Sc3nc4ccccc4[nH]3)o2)C1=O	i	100*	-2	-3	i	i
Cc1cccc(NC(=S)NNC(=O)CCn2nc(C)c([N+](=O)[O-])c2C)c1	i	i	8.2*	-7	i	i
COc1ccc(-c2nnc3ccc(SC(C(C)=O)C(C)=O)nn23)cc1OC	i	i	1	-2	i	i
NS(=O)(=O)c1ccc(N2CCCC2=O)c([N+](=O)[O-])c1	i	i	-1	-3	-4.9*	i
CS(=O)(=O)Nc1ccc2c(c1)C(=O)OC2	i	i	-1	-1	i	i
CCOC(=O)C1CCN(C(=O)c2cc3c(=O)n4ccccc4nc3s2)CC1	i	i	1	-3	i	i
COC(=O)c1ccc(=O)c2nc3/c(=C/O)c(O)cc(=O)c3[nH]c12	i	i	18*	3	i	i
COc1ccc2cc3cc(C(=O)NCCCN4CCC(C)CC4)oc3nc2c1	i	i	9.9*	0	i	i
CCOC(=O)c1ccc(NC(=S)N2CCSC2c2ccc(Cl)cc2)cc1 (stereo unspecified)	i	100*	-2	-1	-7.7*	i
COc1ccc(/C=N/NC2=NS(=O)(=O)c3ccccc32)cc1OC	i	i	-2	-3	i	i
Cc1ccc(Sc2oc(/C=N/n3cnnc3)cc2Br)cc1	i	i	-3	2	i	i
Cc1cccc(Cn2c(N3CCN(C)CC3)nc3c2c(=O)[nH]c(=O)n3C)c1	i	i	-1	-1	i	i
SMILES	CHT inh	TMEM16A inh	VIM-2 inhibitor	IMP-1 inhibitor	ANO1 activ	CHT PAM
CC(=O)Oc1cc2oc(=O)c3c(c2cc1Cl)CCC3	i	i	9.7*	-5	i	i
COC(=O)c1c(NC(=O)C(=O)N2CCOCC2)sc2c1CCC2	i	i	11*	1	i	i
CCCc1cc(=O)oc2cc(C)cc(OC(C)C(=O)N[C@@H](Cc3c[nH]c4ccccc34)C(=O)O)c12 (stereo partly specified)	i	i	3	-2	i	i
CCOC(=O)c1c(CSc2cccs2)n(C)c2cc(Br)c(O)c(CN(C)C)c12	i	i	1	-2	i	i
CCCS(=O)(=O)N1CCN(C2Cc3ccccc3C2)CC1	i	i	1	0	-13*	i
O=C(c1cccc(Br)c1)N1CCN(S(=O)(=O)N2CCCCC2)CC1	i	i	-3	0	i	i
CCCCN(CC)CCNC(=O)c1cc2c(-c3ccccc3F)nn(C)c2s1	i	i	9.3*	-2	i	i
CCCCN(C(=O)c1c(CC)noc1C)c1c(N)n(CCC)c(=O)[nH]c1=O	i	i	/	/	i	i
Cc1cc(C)c(C#N)c(SCc2ccccc2F)n1	i	25*	0	-2	i	i
COC(=O)C1=CN(c2ccc(F)cc2)C=C(C(=O)OC)C1c1ccc(O)cc1	i	i	-2	-3	i	i
O=C(/C=C/c1ccc(Cl)cc1Cl)NCCSCc1ccccc1	i	100*	-1	0	i	i
O=[N+]([O-])c1ccc(Oc2ccc(S(=O)(=O)N3CCCCC3)cc2)cc1	i	25*	-2	-3	i	i
Cc1noc(NC(=O)c2ccccc2)c1C#N	i	i	1	0	i	i
CC[C@H](C)[C@H](NC(=O)c1ccccc1)C(=O)NC(CC(=O)O)c1ccc(F)cc1 (stereo partly specified)	i	i	-2	-1	i	i
Cc1[nH]c2ccccc2c1C(=O)/C=C/c1ccccc1	i	100*	-2	-1	i	i
COc1ccc(NC(=O)C/C(C)=N/NC(=O)c2ccccn2)c(OC)c1	i	i	-7	-9	i	i
CC(C)N(C(=O)c1ccc(C(=O)Nc2ccc([N+](=O)[O-])cc2)cc1)C(C)C	i	i	2	5.6*	i	i
CCc1ccc([C@@H]2CC=C(C(=O)O)[C@H](c3ccccc3F)N2S(=O)(=O)c2ccc(C)cc2)cc1	i	i	/	/	i	i
CCN1CCN(c2cc(C)c3cc(NC(=S)N4CCN(c5ccccc5F)CC4)ccc3n2)CC1	i	i	-3	-4	i	i
O=[N+]([O-])c1cncc([N+](=O)[O-])c1Nc1cccc(O)c1	i	i	0	0	i	i
CC1(NC(=O)Nc2cc([N+](=O)[O-])ccc2O)CCS(=O)(=O)C1 (stereo unspecified)	/	/	/	/	i	/
O=C(c1cn(-c2ccccc2)nc1-c1cccs1)N1CCOCC1	i	i	0	-2	i	i
CCCc1nnc(SCC(=O)N2CCCCC2C)n1CC1CCCO1 (stereo unspecified)	i	25*	-3	-2	i	i
Cc1cc(NCCN2CCCCC2)n2c(nc3ccccc32)c1C#N	/	/	8.7*	-2	/	/
